Tested on: MS2 coat protein
Assay: apparent Kd, MS2 coat protein; higher = weaker binding; RNA-MaP array; tryptophan 2.4 mM where present
Summary of the method: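 Designs were transcribed by stalled E. coli RNA polymerase on Illumina sequencing-chip clusters. They were titrated with SNAP-549-labelled MS2 coat protein from 0.7 or 1.5 nM, doubling to 3 µM, without and then with constant ligand. Buffer: 100 mM Tris-HCl pH 7.5, 80 mM KCl, 4 mM MgCl2, BSA, DTT, yeast tRNA, Tween-20. Green signal was normalised to red-channel RNA signal and control-cluster median Fmax. Apparent Kd is the median of filtered per-cluster binding-curve fits.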

[1] = designed as: OFF switch for tryptophan, no ligand
[2] = ligand present: tryptophan, designed as: OFF switch for tryptophan
[3] = designed as: ON switch for tryptophan, no ligand
[4] = ligand present: tryptophan, designed as: ON switch for tryptophan

Row | Sequence | apparent Kd [1] [nM] | apparent Kd [2] [nM] | apparent Kd [3] [nM] | apparent Kd [4] [nM]
1 | AAGCUUCGCAUAGGAAAACUAUGUGAAGCUCGAGGACCGGUACGGCCGCCACUCGUCCUCAACAUGAGGAUCACCCAUGUAAUAA | 22.5 | 28.2 | – | –
2 | ACAUGAGGAUCACCCAUGUGUGUAAAUCCUCGAGGACCGGUACGGCCGCCACUCGAACGAGUGUAAGUUGAAUGUAACAUUCAAC | – | – | 85.5 | 33.7
3 | GAUUAAACAUGAGGAUCACCCAUGUAUAUACGAGGACCGGUACGGCCGCCACUCGUAAACGAGUAUCCUCGAAUAAACAUGAUAA | – | – | 134 | 42.7
4 | AUAAGCUGUACCGGAAUAUCCUCAUGUAUACGAGGACCGGUACGGCCGCCACUCGAUAACAUGAGGAUCACCCAUGUAAUAAUAA | 11.2 | 11.2 | – | –
5 | AGUACAUGAGGAUCACCCAUGUGCCGGUAACGAGGACCGGUACGGCCGCCACUCGAUGUACCUCAAUUUGAUUGAGAUAAGAAAA | – | – | 41 | 17.4
6 | AGAGCAUUGACGGCCGCCACUCAUGUCACAUGAGGAUCACCCAUGUGAUGGGUGAUCGCCCGGUUGAGGACCGGGUCAAUGCUCA | – | – | 43 | 28.5
7 | AAUGUGAAGGCGGCCGCCACUGAUAAUAGACAUGAGGAUCACCCAUGUAUAAAUCCUCAAUAAGACAGGACCGGGCCAACUACGU | 105 | 125 | – | –
8 | UACAUGAGGAUCACCCAUGUCCCAUGUGAACGAGGACCGGUACGGCCGCCACUCGAAUAAGGCGGCACAUGAGGAUCACCCACAU | – | – | 284 | 712
9 | UAUCGUCAGACGGCCGCCACUAGAACAUGAGGAUCACCCAUGUACGGCCGCCCGGUAUGGGUGUCUAGGACCGGGUCUGACGAAU | 30.4 | 39 | – | –
10 | GAGGAAACUCACAUGAGGAUCACCCAUGUACGAGGACCGGUACGGCCGCCACUCGAAACCAUGGGCGGUUGUACAUGGAAACAUG | 24.8 | 74.8 | – | –
11 | AGCUACUCGUUCCUCAUGUACGAGUGGCAACGAGGACCGGUACGGCCGCCACUCGAAUAAACAUGAGGAUCACCCAUGUACAAAU | – | – | 54.6 | 120
12 | GCGUUCUCUGCGGCCGCCACUCAAGGAGCUACAUAGCUCCUAGACAUGAGGAUCACCCAUGUGGCGAGGACCGGGUAGAUCCUUA | – | – | 202 | 168
13 | UUUGACGGCGAUCUGGGUUUACCAGAUCGGCGAGGACCGGUACGGCCGCCACUCGUGUUUCUUUGACAUGAGGAUCACCCAUGUA | – | – | 39.1 | 18.4
14 | AGGUGCUGAUCGGCCGCCACUGAGAGGACGUGAACUUUAGCUGGUUACAUGAGGAUCACCCAUGUCAGGACCGGGAUUAGUUUGC | 9.26 | 17.4 | – | –
15 | CACGAAAGAUCGGCCGCCACUAUUUGAUGUGUUCUUUCACAUGAGGAUCACCCAUGUUCUUUCUUUAGGACCGGGAUUGAGCGUG | 99.4 | 49.5 | – | –
16 | GGCACAUAGUCGGCCGCCACUAGAAUAAGAAGGGAAAACAUGAGGAUCACCCAUGUAAAAGGGACUAGGACCGGGACUAUGUGCC | 13.9 | 13 | – | –
17 | UGUCAGCGAAAGUUGACAUGCAGUGCCGGUCGAGGACCGGUACGGCCGCCACUCGAUCUCUCGUACAUGAGGAUCACCCAUGUCG | – | – | 13.4 | 13.8
18 | GAUAUGGAAACAUGUCAGAUCCUUACCGGUCGAGGACCGGUACGGCCGCCACUCGAAAAUAAUAAACAUGAGGAUCACCCAUGUA | 14.4 | 32 | – | –
19 | UAAACUACACAUGAGGAUCACCCAUGUGGCCGAGGACCGGUACGGCCGCCACUCGUGUGUUAAUAAAAGAACUGCAAGAUUCUUU | – | – | 126 | 92.6
20 | AAUGUAUGGCACAUGAGGAUCACCCAUGUGCGAGGACCGGUACGGCCGCCACUCGGUCCUGGGAUCUUACCACUAUACAUUAAUG | 10 | 13.1 | – | –
21 | AGCCACUCGAGUGAUCCUCACGAGUGGCUACGAGGACCGGUACGGCCGCCACUCGAAUUAACAUGAGGAUCACCCAUGUAAUAAU | – | – | 152 | 39.6
22 | ACAUGAGGAUCACCCAUGUGCAUCACCCGACGAGGACCGGUACGGCCGCCACUCGGGUAUAUAUUUACAUCGGGUGAUUUUACGU | – | – | 22.8 | 21
